Sampled rows, rich in hits. Any-hit rate of the full collection: about 5.8%.
T cruzi growth-1: inhibitors of T. cruzi proliferation; 77,000 compounds, 5.9% hits; T. cruzi beta-gal in NIH3T3, GalScreen luminescence, 90 h; inhibition, % at 8.34 µM;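 active = mean inhibition above about 93%, with at least 55% of replicates each passing it, limit read from the data, passing the limit was not always enough; inconclusive = only one of those two conditions holds; inactive = neither condition holds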
Pf Dd2 growth: blocks growth of Plasmodium falciparum Dd2 parasites | P. falciparum Dd2 growth, SYBR Green, 72 h; hits give low values | 94,000 compounds, 2.3% hits | activity change, % at 10 µM; in the data active = activity change below about -80%; inconclusive = no clear call, values can overlap the other calls
IDH1 mut inh: IDH1 R132H (human) inhibition; O75874; IDH1 R132H reductase, diaphorase/resazurin fluorescence, 60 min; inhibition, % at 10 µM; 70,000 compounds, 0.18% hits; AID 624101; in the data active = inhibition above about 34%; inconclusive = no clear call, values can overlap the other calls; inactive = below about 11%;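 also: 0% = DMSO and 100% = no enzyme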
KDM4C inh: KDM4C (human) demethylase inhibition | Q9H3R0 | GST-KDM4C 2-372, H3K9me3 peptide, LANCE TR-FRET | inhibition, % at 12.5 µM | 96,000 compounds, 0.15% hits;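 active = mean replicate inhibition above about 25%, with at least 55% of replicates also reaching it, limit read from the data, passing the limit was not always enough; inconclusive = only one of those two conditions met; inactive = neither condition met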
Target sequence (Q9H3R0 2-372 limits assumed): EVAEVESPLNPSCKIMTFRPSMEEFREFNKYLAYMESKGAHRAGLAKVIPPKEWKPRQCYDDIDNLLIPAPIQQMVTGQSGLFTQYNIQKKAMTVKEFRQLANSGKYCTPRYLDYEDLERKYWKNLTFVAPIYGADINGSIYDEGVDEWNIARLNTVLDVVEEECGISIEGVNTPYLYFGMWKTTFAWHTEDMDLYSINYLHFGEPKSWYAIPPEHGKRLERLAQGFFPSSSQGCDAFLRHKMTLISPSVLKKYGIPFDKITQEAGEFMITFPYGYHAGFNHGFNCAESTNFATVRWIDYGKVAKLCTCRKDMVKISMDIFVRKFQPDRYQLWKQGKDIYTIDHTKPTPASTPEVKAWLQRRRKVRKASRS
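Compound: one test concentration per compound; Material: GST-GASC-1 enzyme fragment 2-372; Amount: GASC-1 enzyme at 10 nM final in reaction; Also added: H3K9me3 peptide substrate, Fe(II), 2-oxoglutarate; Technique: LANCE TR-FRET; Times: 30 min demethylation and 1 h detection at room temperature.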
T cruzi growth-2: Trypanosoma cruzi proliferation inhibition; inhibition, % at 8.35 µM; AID 651739; T. cruzi beta-gal in NIH3T3, GalScreen luminescence, 90 h; shares compounds with T cruzi growth-1; 5,600 compounds, 72% hits;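 active = mean replicate inhibition above about 95% and at least 55% of replicates individually reaching it, limit read from the data; inconclusive = only one of the two criteria is met; inactive = neither criterion is met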
T cruzi growth-3: Trypanosoma cruzi proliferation inhibition; shares compounds with T cruzi growth-1; T. cruzi beta-gal in NIH3T3, GalScreen luminescence, 90 h; inhibition, % at 2.09 µM; 5,600 compounds, 21% hits;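 active = mean inhibition above about 95%, with at least 55% of replicates also reaching it, limit read from the data; inconclusive = meets just one of the two conditions; inactive = meets neither condition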;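 also: plate controls were neutral control median for no effect and positive control median for full effect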
NIH3T3 tox: kills mouse NIH/3T3 fibroblasts | NIH/3T3 viability, CellTiter-Glo ATP luminescence, 90 h | shares compounds with T cruzi growth-1 | cytotoxicity (signal decrease), % at 8.35 µM | AID 651742 | 5,600 compounds, 14% hits;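 active = mean signal decrease across replicates above about 35% based on untreated-well scatter, with enough replicates individually passing, limit read from the data; inconclusive = no rule stated though some were filed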;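 also: 0% = median of neutral control wells and 100% = median of positive control wells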
3T3 cytotox 2: NIH/3T3 (mouse) viability loss; shares compounds with T cruzi growth-1; NIH/3T3 viability, CellTiter-Glo ATP luminescence, 90 h; inhibition, % at 24.9 µM; 5,600 compounds, 56% hits;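 active = mean loss of cell viability signal at or above a set limit, and enough replicates individually reaching it; inconclusive = meets only the mean limit or only the replicate share; inactive = meets neither condition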;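 also: 0% = median of neutral control wells and 100% = median of positive control wells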
The depositor's hits bear a star; u = inconclusive; x = no result shown.

SMILES | T cruzi growth-1 | Pf Dd2 growth | IDH1 mut inh | KDM4C inh | T cruzi growth-2 | T cruzi growth-3 | NIH3T3 tox | 3T3 cytotox 2
O=C(COc1ccc(S(=O)(=O)N2CCCC2)cc1Cl)Nc1ccc2c(c1)OCCO2 | x | x | 0 | x | x | x | x | x
COc1ccc(NC(=O)Nc2ccc3c(c2)C(=O)N([C@H](C)CO)C[C@H](C)[C@H](CN(C)Cc2ccc(-c4ccccc4)cc2)O3)cc1 | u | 13 | 3 | -1 | 100* | 22 | -6 | 19
CN(CC(=O)Nc1ccccc1[N+](=O)[O-])S(=O)(=O)c1ccccc1 | x | x | 1 | x | x | x | x | x
COc1ccccc1CNC(=O)C[C@H]1CC[C@H]2[C@@H](COC[C@H](O)CN2Cc2ccc3c(c2)OCO3)O1 | 104* | -23 | x | 1 | 43 | 20 | 11 | 15
C[C@H]1CN([C@@H](C)CO)C(=O)c2cc(C#Cc3cccc(F)c3)cnc2O[C@H]1CN(C)C(=O)C1CCCCC1 | 99 | -73 | 0 | 1 | x | x | x | x
O=C(CCS(=O)(=O)c1nc(-c2ccccc2)cc(C(F)(F)F)n1)Nc1ccc(Cl)cc1Cl | x | x | 0 | x | x | x | x | x
COc1ccccc1S(=O)(=O)N(C)C[C@@H]1Oc2cc(/C=C/c3ccccc3)ccc2S(=O)(=O)N([C@@H](C)CO)C[C@H]1C | 128* | u | -5 | 1 | 102* | 106* | 65* | 62*
O=C(O)CNC(=O)CN1C(=O)c2ccccc2C1=O | x | x | 4 | x | x | x | x | x
COc1ccc(NC(=O)Nc2ccc3c(c2)C(=O)N([C@@H](C)CO)C[C@@H](C)[C@@H](CN(C)S(=O)(=O)c2ccc(OC)cc2)OCCCC[C@H](C)O3)cc1 | -48 | 10 | 0 | 0 | x | x | x | x
C[C@@H]1CN([C@@H](C)CO)C(=O)c2cc(NS(=O)(=O)c3cccs3)ccc2O[C@@H](C)CCCCO[C@H]1CN(C)C(=O)Nc1cccc2ccccc12 | 63 | -77 | x | 0 | x | x | x | x
CC(C)NC(=O)N1CCCCN2[C@H](CO)[C@H](c3ccc(C#Cc4ccccc4)cc3)[C@H]2C1 | 107* | -10 | x | -1 | 106* | 105* | 41* | 107*
CC1=CC(=O)CC2C1(C)CCC(C)C2(C)CC/C(C)=C\C(=O)O (configuration not stated) | x | x | 4 | x | x | x | x | x
C[C@@H]1CCCCO[C@@H](CN(C)C(=O)NC2CCCCC2)[C@H](C)CN([C@@H](C)CO)C(=O)c2cc(NC(=O)Nc3ccccc3)ccc2O1 | 5 | -18 | 0 | 0 | x | x | x | x
Cc1ccc(S(=O)(=O)N(C)C[C@H]2OCCCC[C@H](C)Oc3ccc(NS(=O)(=O)c4ccc(Cl)cc4)cc3C(=O)N([C@@H](C)CO)C[C@@H]2C)cc1 | 93* | -59 | 2 | 1 | 109* | 107* | -31 | -29
O=C(c1ccc2c(c1)OCO2)N1CCCCN2[C@@H](CO)[C@@H](c3ccc(-c4ccccc4)cc3)[C@@H]2C1 | 104* | -11 | x | 0 | 100* | 67 | u | 102*
N#Cc1ccc(-c2ccc([C@H]3[C@@H](CO)N4CCCCN(S(=O)(=O)c5ccccc5)C[C@H]34)cc2)cc1 | 117* | -54 | x | 0 | 113* | 83 | 18 | 71*
CC(C)NC(=O)N(C)C[C@@H]1Oc2ncc(C#Cc3ccccc3F)cc2C(=O)N([C@@H](C)CO)C[C@H]1C | 102* | -50 | x | 0 | 81 | 48 | 32 | 61*
CO[C@H]1CN(C)C(=O)c2ccc(NC(=O)C3CC3)cc2OC[C@H](C)N(C(=O)c2cccnc2)C[C@@H]1C | 112* | 29 | 0 | 1 | -186 | 22 | -7 | -17
Cc1ccc(-c2ccc3c(c2)O[C@@H](CN(C)Cc2cccnc2)[C@@H](C)CN([C@@H](C)CO)S3(=O)=O)cc1 | 102* | -80 | 8 | 2 | 92 | 81 | 52* | 94*
C[C@H](CO)N1C[C@H](C)[C@H](CN(C)Cc2cccnc2)Oc2cc(C#CCN(C)C)ccc2S1(=O)=O | 91* | -20 | 0 | 2 | 95* | 77 | 24 | u
C[C@@H]1CN([C@H](C)CO)S(=O)(=O)c2ccc(C#CC3CC3)cc2O[C@H]1CN(C)C(=O)Cc1ccncc1 | 79 | -64 | 7 | 1 | x | x | x | x
C[C@@H]1CN([C@H](C)CO)S(=O)(=O)c2ccc(-c3ccncc3)cc2O[C@@H]1CN(C)C(=O)Nc1ccc(F)cc1 | 108* | 8 | x | 0 | 97* | 77 | 11 | 39*
O=C(C[C@H]1CC[C@@H]2[C@H](COC[C@@H](O)CN2C(=O)Nc2ccc(Cl)cc2)O1)NCCc1ccncc1 | 106* | 7 | x | -2 | 96* | 84 | -5 | -11
CO[C@@H]1CN(C)C(=O)c2cc(NC(=O)C3CC3)ccc2OC[C@H](C)N(Cc2cc(F)ccc2F)C[C@@H]1C | 61 | -71 | 0 | 1 | x | x | x | x
COc1ccc(C#Cc2ccc([C@@H]3[C@@H](CO)N4CCCCN(C(=O)Nc5ccccc5)C[C@H]34)cc2)cc1 | 69 | -78 | x | -3 | x | x | x | x
SMILES | T cruzi growth-1 | Pf Dd2 growth | IDH1 mut inh | KDM4C inh | T cruzi growth-2 | T cruzi growth-3 | NIH3T3 tox | 3T3 cytotox 2
CC(C)C#Cc1ccc([C@@H]2[C@H](CO)N3CCCCN(C(=O)NC(C)C)C[C@@H]23)cc1 | 103* | 18 | x | 1 | 101* | 89 | 12 | 85*
CCCNC(=O)N1[C@H](CO)[C@@H](c2ccccc2)[C@H]1CNC(=O)c1ccccc1 | 48 | 12 | x | -6 | x | x | x | x
COc1ccc(NC(=O)N2CCCCN3[C@H](CO)[C@@H](c4ccc(C#CCC(C)C)cc4)[C@H]3C2)cc1 | 122* | -68 | x | -1 | 88 | 101* | 117* | 106*
Cc1ccc(S(=O)(=O)Nc2ccc3c(c2)C(=O)N([C@@H](C)CO)C[C@@H](C)[C@@H](CN(C)Cc2ccccc2)OCCCC[C@@H](C)O3)cc1 | u | -74 | x | -1 | 94 | 80 | 25 | 105*
COCc1cc(C)n(CC(=O)Nc2cc(Cl)ccc2OC)c(=O)c1C#N | x | x | 0 | x | x | x | x | x
OC[C@@H]1[C@H](c2ccc(C#Cc3ccccc3)cc2)[C@@H]2CN(CC3CCOCC3)CCCCN12 | 104* | -12 | x | -1 | 106* | 81 | 32 | 103*
CNC(=O)C(C)N(c1cc(C)cc(C)c1)S(C)(=O)=O (configuration not stated) | x | x | 0 | x | x | x | x | x
CC(C)CC#Cc1ccc2c(c1)O[C@@H](CN(C)Cc1cccnc1)[C@@H](C)CN([C@H](C)CO)S2(=O)=O | 65 | x | 10 | -1 | x | x | x | x
